Screening data deposited in PubChem BioAssay by several laboratories.
Hck Nef HTS = human Hck-Nef kinase inhibition. P08631. Recombinant Hck-YEEI plus Nef, Z-Lyte FRET kinase assay. inhibition, % at 20 µM. actives 0.68% (n = 220,000);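 active = Hck-Nef kinase inhibition above about 50%, limit read from the data; inactive = inhibition below that limit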;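 note: 0% = DMSO with Hck plus Nef and 100% = Hck alone without Nef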
RanGTP-Impb inh = disruptors of Ran-importin-beta complex formation – biochemical, FRET, CFP-Ran, YFP-importin-beta, homogeneous, primary screen | cell-free CFP-Ran/YFP-importin-beta FRET ratio | inhibition, % (no concentration beside the values) | actives 1.1% (n = 300,000) | AID 2216;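 active = more than half of the replicate wells show a fall in the fluorescence ratio signal beyond about 16%, limit read from the data, passing the limit was not always enough; inconclusive = exactly half of the replicate wells pass the set limit; inactive = fewer than half of replicates pass the limit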;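 note: 0% = DMSO wells and 100% = Ran loaded with GDP instead of GTP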
Runt-CBFb FRET = inhibitors of human RUNX1 Runt domain binding to CBFb; actives 0.46% (n = 220,000); inhibition, % at 20 µM; Cerulean-Runt/Venus-CBFb FRET ratio 530/480, 1 h; Q01196+Q13951;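 active = inhibition over about 50% at 20 µM in the single-dose screen, limit read from the data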;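 note: 0% = DMSO wells and 100% = excess unlabeled CBFb competitor control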
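Schedule: protein complex preformed 1 h, compound exposure 1 h, room temperature, dark; test system: Cerulean-labeled Runt domain protein; amount: 100 nM per protein; buffer or medium: Tris 50 mM pH 7.5, KCl, K2SO4, 0.01% BSA; read-out: loss of energy transfer signal; detection: FRET fluorescence; controls: 5 µM unlabeled CBFb as full-inhibition high control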
14-3-3 Bad inh = disrupts binding of bovine 14-3-3 zeta to phospho-Bad peptide. P63103. TR-FRET 14-3-3zeta/Dy647-pBad peptide displacement, 1 h. inhibition, % at 21.7 µM. actives 0.71% (n = 220,000);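 active = inhibition above about 70%, limit read from the data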;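 note: 0% = full 14-3-3 plus peptide FRET controls and 100% = background without 14-3-3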
Target sequence (P63103 whole entry, looked up): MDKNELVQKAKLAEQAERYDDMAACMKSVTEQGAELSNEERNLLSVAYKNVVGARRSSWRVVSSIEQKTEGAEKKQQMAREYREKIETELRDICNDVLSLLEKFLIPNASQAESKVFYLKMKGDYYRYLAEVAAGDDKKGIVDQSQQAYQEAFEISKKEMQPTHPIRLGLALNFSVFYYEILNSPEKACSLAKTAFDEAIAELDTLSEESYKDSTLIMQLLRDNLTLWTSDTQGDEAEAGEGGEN
Tb hexokinase = T. brucei hexokinase 1 inhibition | recombinant TbHK1, G6PDH-coupled NADH A340 | inhibition, % at 10 µM | AID 1430 | actives 0.11% (n = 220,000);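 active = inhibition of 50% or more in the single-dose primary screen; inactive = inhibition below 50%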
Runt-SMMHC FRET = Runt domain-CBFb-SMMHC interaction inhibition; Q01196+Q13951; Cerulean-Runt/Venus-CBFb-SMMHC FRET ratio 530/480, 1 h; inhibition, % at 20 µM; actives 0.74% (n = 220,000); AID 1434;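 active = mean inhibition across duplicate retests at 20 µM reaching about 50%, limit read from the data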;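 note: 0% = DMSO wells and 100% = wells with excess untagged CBFb-SMMHC; inhibitors lower the FRET ratio by blocking Runt binding to CBFb-SMMHC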
Numbers without * were called inactive; ? = inconclusive; nt = not tested or not shown; [ ] = dose if it differs, or a comment. Most compounds without a hit are left out; they make up all but 2.2% or so of the library.

SMILES	Hck Nef HTS	RanGTP-Impb inh	Runt-CBFb FRET	14-3-3 Bad inh	Tb hexokinase	Runt-SMMHC FRET
COc1ccc(N=c2oc3cc(O)ccc3cc2C(=O)NCC2CCCO2)c(OC)c1 (stereo not given)	22.0	176.0*	11.2	-0.3	-6.5	41.4
CC(C)C(NC(=O)c1ccccc1NC(=O)c1ccccc1)C(=O)NNC(=O)c1ccncc1 (stereo not given)	nt	-0.1	nt	nt	nt	nt
CC1CCCN(C(=O)CSc2nnc(-c3ccc(S(=O)(=O)N4CCOCC4)cc3)n2C)C1 (stereo not given)	1.9	-3.1	-0.8	84.6*[fluorescence artefact?]	7.7	2.3
O=C(CN1CCCCCC1)NCCc1ccc(F)cc1	1.8	nt	-0.6	74.9*	3.8	-7.0
COc1ccc2c(Cl)c(C(=O)N/N=C/c3ccc4c(c3)OCO4)sc2c1	2.0	-1.4	nt	72.5*[fluorescence artefact?]	-2.2	-11.1
CC/C(C)=N/NC(=S)NCc1ccco1	3.4	5.4	14.0	-4.7	2.7	1.9
COCCNC(=O)Nc1ccc2nc(-c3cccs3)c(-c3cccs3)nc2c1	1.9	120.5*	14.7	nt	1.7	80.9*
N#Cc1ccc(CN2C=NS(=O)(=O)c3ccccc32)cc1	nt	3.2	nt	nt	nt	nt
CC(=O)c1nn(-c2ccc(Cl)cc2)c(=O)[nH]c1=O	nt	-0.4	nt	nt	nt	nt
COc1ccccc1N=Cc1c(C)c(C#N)c2[nH]c3ccccc3n2c1=O	53.4*	2.1	-2.8	-9.1	-6.9	-41.7
Cc1ccc(NS(=O)(=O)c2ccc(OCC(=O)NCc3ccccn3)cc2)cc1	nt	4.2	nt	nt	nt	nt
Oc1c(Cl)cc(Cl)cc1Sc1cc(Cl)cc(Cl)c1O	3.4	-1.4	3.7	78.6*	16.0	2.1
Cc1cc(C)nc(NC(=O)Cc2ccc(Br)cc2)n1	-8.3	0.4	0.5	-6.5	5.4	-3.2
COCCNC(=O)c1ccc(N2CC3CC(C2)c2cccc(=O)n2C3)c(NC(=O)c2ccc(Br)o2)c1 (stereo not given)	nt	2.0	nt	nt	nt	nt
CC(C)COC(=O)/C(C#N)=C/c1c[nH]c2ccccc12	2.4	2.3	24.2	3.5	0.8	50.8*
CCCC(=O)c1ccc(N2CCN(C(=O)OCC)CC2)c(F)c1	3.3	0.3	-1.3	76.8*	-12.1	1.4
CCCCn1nc(NC(=O)c2cccs2)c2cc3cc(OC)ccc3nc21	36.9	128.7*	67.0*	nt	21.9	77.6*
O=C(CN(C(=O)CNC(=O)c1ccco1)c1ccc(F)cc1)NC1CCCC1	nt	-3.0	nt	nt	nt	nt
C#CCOCCOCCOCCNc1nc(N2CCN(C(=O)[C@H]([C@@H](C)CC)n3cc(CCCN=C(N)N)nn3)CC2)nc(N2CCN(C(=O)[C@H]([C@@H](C)CC)n3cc(CCCN=C(N)N)nn3)CC2)n1	-3.5	11.2	-2.5	77.4*	5.7	-1.9
CC1CCc2sc3ncn4nc(C(=O)NCc5ccco5)nc4c3c2C1 (stereo not given)	-4.3	119.9*	-2.3	-9.0	-1.5	-4.0
O=C(NC1CCS(=O)(=O)C1)c1ccc2c(c1)OCO2 (stereo not given)	nt	0.9	nt	nt	nt	nt
O=C(CCS(=O)(=O)c1ccccc1)Nc1cccc(-c2nc3ccccc3s2)c1	-0.6	4.4	-2.3	-10.9	-1.2	3.2
COc1ccc(CN2C(=O)c3cccnc3C2Nc2cc(Cl)c(OC)cc2OC)cc1 (stereo not given)	0.7	2.2	5.1	92.2*	-8.9	-1.4
CCOc1ccc(C2=C(C=Nc3c(C)n(C)n(-c4ccccc4)c3=O)C(c3ccc(F)cc3)c3ccccc3O2)cc1 (stereo not given)	9.7	-1.6	-2.9	-2.4	-33.3	-3.9
COc1cccc(NC(=O)C2CCN(S(=O)(=O)c3ccc4[nH]c(=O)ccc4c3)CC2)c1	nt	2.4	nt	nt	nt	nt
